PAFAH1B2 inh = inhibitors of human PAFAH1B2; P68402; recombinant PAFAH1B2, FP-rhodamine activity probe, fluorescence polarization; inhibition, % at 3.39 µM; 1.2% of 340,000 active;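 active = inhibition above the mean of all tested compounds plus 3 SD, cut at about 24% in these data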;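 also: 0% = enzyme with DMSO and 100% = wells lacking PAFAH1B2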
PAFAH1B3 FP inh = PAFAH1B3 (human) inhibition; Q15102; recombinant PAFAH1B3, FP-rhodamine probe, fluorescence polarization; inhibition, % at 3.39 µM; 0.28% of 340,000 active;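 active = inhibition above the screen-wide average of all tested compounds plus 3 SD, cut at about 25% in these data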;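 also: 0% = enzyme with DMSO only and 100% = wells lacking PAFAH1B3 protein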
Target sequence (Q15102 whole entry, looked up): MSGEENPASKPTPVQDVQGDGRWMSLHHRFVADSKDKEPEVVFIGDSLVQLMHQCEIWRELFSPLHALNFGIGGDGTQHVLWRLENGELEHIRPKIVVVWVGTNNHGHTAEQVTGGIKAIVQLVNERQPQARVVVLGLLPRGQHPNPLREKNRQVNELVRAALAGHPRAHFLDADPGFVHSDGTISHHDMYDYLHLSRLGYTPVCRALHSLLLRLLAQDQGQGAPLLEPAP
ASAP1 inh = blocks human ASAP1-stimulated Arf1 GTP hydrolysis. Q9ULH1. GDP FP detection. inhibition, % at 16.5 µM. 0.19% of 360,000 active. AID 624377; in the data active = inhibition above about 25%;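 also: 0% = vehicle with enzyme and substrate and 100% = no enzyme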
ARFGAP1 inhibitor = inhibits rat ARF GTPase activating protein 1 | Arfgap1-stimulated ARF1 GTP hydrolysis, GDP FP detection | 0.26% of 360,000 active | inhibition, % at 16.5 µM | Q62848 | AID 651572;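 active = inhibition above a per-plate limit, mean inhibition of low control wells plus 3 SD, cut at about 25% in these data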;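 also: 0% = DMSO wells with enzyme and 100% = wells lacking Arfgap1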
Target sequence (Q62848 1-136 limits assumed): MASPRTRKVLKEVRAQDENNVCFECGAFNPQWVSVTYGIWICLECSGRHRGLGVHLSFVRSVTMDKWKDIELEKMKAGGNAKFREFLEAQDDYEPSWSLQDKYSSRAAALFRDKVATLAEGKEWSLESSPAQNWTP
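System: truncated rat Arfgap1 GAP domain / Medium: HEPES-based buffer, pH 7.5 / Also added: N-terminally truncated human ARF1-GTP substrate / Incubation: enzyme reaction 120 min at 25 °C after 20 min preincubation / Measured by: FP of antibody-bound GDP Alexa 633 tracer, ex 620/em 688 nm / Replicates: singlicate, each compound tested once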
pPAFAH inh = inhibitors of human plasma PAF acetylhydrolase (pPAFAH). Q13093. recombinant pPAFAH, FP-rhodamine probe fluorescence polarization. inhibition, % at 3.39 µM. 1.5% of 330,000 active;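 active = inhibition above the mean inhibition across the screen plus 3 SD, cut at about 25% in these data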;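 also: inhibitors block binding of the rhodamine activity-based probe so polarization drops; 0% = enzyme with DMSO and 100% = wells lacking pPAFAH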
PAFAH2 inh = PAFAH2 (human) inhibition; recombinant PAFAH2, FP-rhodamine activity probe, fluorescence polarization; AID 492956; Q99487; 0.99% of 340,000 active; inhibition, % at 3.39 µM;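 active = inhibition above the mean over all tested compounds plus 3 SD, cut at about 30% in these data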;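 also: inhibitors block probe labeling of enzyme so polarization drops; 0% = enzyme with DMSO and 100% = wells lacking PAFAH2 protein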
PAFAH1B3 confirm = PAFAH1B3 (human) inhibition, confirmed; shares compounds with PAFAH1B3 FP inh; recombinant PAFAH1B3, FP-Rh activity-based probe, fluorescence polarization; inhibition, % at 3.39 µM; 30% of 390 active; AID 493032;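 active = average inhibition over triplicate runs above the hit cutoff set in the earlier primary screen, cut at about 25% in these data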;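 also: 0% = enzyme with DMSO and 100% = wells lacking PAFAH1B3 protein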
The depositor's hits bear a star; / = no result given. Rows were chosen to be rich in hits. Some 2.7% of all compounds tested hit in one or more screens of this group.

SMILES	PAFAH1B2 inh	PAFAH1B3 FP inh	ASAP1 inh	ARFGAP1 inhibitor	pPAFAH inh	PAFAH2 inh	PAFAH1B3 confirm
ON=C1c2ccccc2-c2ccccc21	2	35*	13	0	1	2	28*
CC(=O)Nc1ccc(Nc2nc(-c3cc4ccccc4oc3=O)cs2)cc1	7	12	7	-5	/	8	/
Fc1ccc2nc(Nc3nc4cc5c(cc4s3)OCO5)sc2c1	23	43*	12	5	24	-32	44*
Cc1ccc(S(=O)(=O)N(C)[C@H]2C[C@H]3c4[nH]c5c(-c6ccccc6)cccc5c4CCN3C(=O)[C@H]2[C@H](C)O)cc1	/	/	2	8	/	/	/
COc1cc2c(cc1OC)CN(CCC(=O)c1ccc(Br)cc1)CC2	15	33*	-1	4	4	-3	28*
NS(=O)(=O)c1ccc(-c2ccc(/C=C3\NC(=S)NC3=O)o2)cc1	3	34*	-7	6	15	-2	12
OCC#Cc1ncc(C(F)(F)F)cc1Cl	1	28*	3	2	4	-3	25
O=C(Oc1ccc(=O)[nH]n1)c1ccccc1	/	/	-5	5	/	/	/
CCN(c1ccccc1)c1cc2ccccc2c(=O)[nH]1	13	26*	18	18	3	7	8
CCCSc1nc2cc(OC)c(OC)cc2c(=N)n1CCCN1CCOCC1	2	2	9	8	2	0	/
Cc1cc(N/N=C/c2c(O)ccc3ccccc23)nc(-c2ccccc2O)n1	13	30*	15	2	21	20	15
CCN(CC)CCc1nc(-c2ccccc2)no1	1	29*	1	0	0	0	34*
O=C1C=C(O)c2[nH]c(=O)ccc2C1=O	21	53*	-11	-9	/	14	16
CCN1CCN(C(=O)c2ccc(COc3cccc(Cl)c3)o2)CC1	7	4	-4	9	5	5	/
CCCCN1C(C(=O)Nc2ncccn2)=C(O)c2ccccc2S1(=O)=O	0	4	9	-3	3	9	/
O=Nc1c(O)[nH]c2ccc(Cl)cc12	16	26*	5	0	6	5	34*
CCSc1nnc(CNC(=O)C23CC4CC(CC(C4)C2)C3)n1C1CCCCC1	14	9	-3	-2	-2	-2	/
O=C(Nc1ccc(-c2csc(Nc3ccccc3)n2)cc1)c1cccc(C(F)(F)F)c1	5	16	16	5	0	-6	/
COc1cc(/C=N/NC(=O)CCn2c3ccccc3c3ccccc32)ccc1O	3	8	3	9	14	-5	/
Cc1nc(N)sc1-c1csc(Nc2cccc(C(=O)O)c2)n1	11	29*	1	1	/	9	8
Cc1cccc(NC(=S)N/N=C/c2cccc(O)c2)c1C	0	6	-18	-6	2	0	/
CCc1nnc(NS(=O)(=O)c2ccc(NC(=O)c3cccc(Cl)c3)cc2)s1	4	4	-7	-7	-10	-5	/
COCC(=O)OC1CCn2c1nc1c2C(=O)C(C)=C(NC(C)=O)C1=O (stereo not drawn)	21	69*	22	-14	/	26	55*
COc1ccc2cc(C(=O)Nc3ccc(O)cc3)sc(=O)c2c1OC	1	3	7	21	7	9	/
CCCCC1O[C@@H](C)[C@@H]2CN3CCc4c([nH]c5ccccc45)[C@@H]3C[C@@H]2N1C (stereo partly drawn)	/	/	14	19	/	/	/
Cc1cc(C)c[n+](C2=C([O-])c3ccccc3C(=O)/C2=N\S(=O)(=O)c2cccs2)c1	4	33*	0	-5	10	9	23
COc1cccc(/C=N/n2c(N)c(S(=O)(=O)c3cccs3)c3nc4ccccc4nc32)c1OC	-4	-3	-6	4	3	-14	/
CC1CCN(S(=O)(=O)c2ccc(C(=O)N(C)C3CCS(=O)(=O)C3)cc2)CC1 (stereo not drawn)	13	7	-11	6	-7	-2	/

High-throughput results (PubChem BioAssay)
